Experimental data from publication PMC11725097 (Acta Pharmaceutica Sinica. B, 2024).

Key:
HepG2 cells [1] = assay: Formation of compound 3 in lysosomes of HepG2 cells; assay type: cell-based; settings: HepG2, JZ-6 25 μmol/L with BNPP 20 μmol/L or telaprevir 5 μmol/L, 6 h
Procedure, shortened: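 HepG2 cells were treated 6 h with donor (25 µmol/L) alone, with BNPP (20 µmol/L) or with telaprevir (5 µmol/L). For lysosome isolation, cells were Dounce-homogenised and spun at 1000 × g, then 20,000 × g, and the top band taken from an OptiPrep gradient at 100,000 × g, 1 h. Fractions were lysed in cold 70% methanol and analysed by LC–MS/MS, normalised to BCA protein. Triplicate.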

[2] = test system: human hepatic stellate LX-2 cells; assay: TGF-β1-induced fibrosis in LX-2 cells, ACTA2 and COL1A1 mRNA; assay type: cell-based; settings: LX-2, TGF-β1, 72 h; JZ-HND 25-200 μmol/L, others 200 μmol/L
HepG2 cells [3] = assay: FFA-induced ROS accumulation in HepG2 cells; assay type: cell-based; settings: HepG2, compound 100 μmol/L 8 h before FFA 1 mmol/L 24 h
HepG2 cells [4] = assay: MDA; assay type: cell-based; settings: HepG2, FFA 1 mmol/L, 24 h; JZ-6 20, 100, 500 μmol/L; NaHS and JZ-9 500 μmol/L
Procedure, shortened: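 HepG2 cells (7×10^5/well, plated overnight) were co-incubated 24 h with FFA (1 mmol/L) alone or plus compound (20, 100 or 500 µmol/L) or NaHS (500 µmol/L). MDA in cell lysates was measured with a kit by fluorescence at Ex/Em 532/553 nm and normalised to cell counts. Three independent experiments, mean ± SD.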

RAW264.7 macrophages = assay: LPS-induced IL-1β and IL-6 release in RAW 264.7 macrophages; assay type: cell-based, mouse; settings: RAW 264.7, LPS 1 μg/mL, 20, 100, 500 μmol/L, 24 h
Procedure, shortened: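 RAW 264.7 cells (2×10^5/well) were plated overnight. Cells were pretreated 1 h with compound or NaHS at 20, 100 or 500 µmol/L, then stimulated with LPS (1 µg/mL) for 24 h. IL-1β and IL-6 in the supernatants were measured by ELISA. Three independent experiments, mean ± SD.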

[5] = target: T1, recombinant human cathepsin A (CTSA) (Homo sapiens, UniProt P10619); assay: CTSA-catalyzed H2S release, fluorescent probe DNS-N3; assay type: biochemical; settings: donors 5 μmol/L, CTSA 250 ng/mL, pH 7.4, 37 °C
T1 sequence (P10619 29-326 limits assumed): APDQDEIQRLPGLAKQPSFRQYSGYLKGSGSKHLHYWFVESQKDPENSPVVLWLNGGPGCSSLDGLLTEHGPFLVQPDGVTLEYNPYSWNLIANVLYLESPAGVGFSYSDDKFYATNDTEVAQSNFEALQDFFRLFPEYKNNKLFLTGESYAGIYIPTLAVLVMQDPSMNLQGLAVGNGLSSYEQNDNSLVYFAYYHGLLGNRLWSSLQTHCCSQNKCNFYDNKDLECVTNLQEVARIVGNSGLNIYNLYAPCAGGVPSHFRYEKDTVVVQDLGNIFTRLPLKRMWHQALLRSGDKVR
T1 sequence (P10619 327-480 limits assumed): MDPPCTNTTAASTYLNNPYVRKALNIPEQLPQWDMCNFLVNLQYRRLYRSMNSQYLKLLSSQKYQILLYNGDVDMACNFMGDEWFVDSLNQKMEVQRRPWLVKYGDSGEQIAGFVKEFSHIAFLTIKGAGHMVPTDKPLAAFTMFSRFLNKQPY
Procedure, shortened: (§1)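 Donor at 5 µmol/L final and DNS-N3 probe at 10 µmol/L final were incubated at 37 °C in 10 mmol/L TBS, pH 7.4, with 1% acetonitrile and 1% […]. The enzyme was either CPY at 60 ng/mL or pre-activated recombinant human CTSA at 250 ng/mL. Aliquots were mixed 1:1 with ACN and fluorescence read at Ex/Em 325/450 nm, minus control background. k came from a single-exponential fit, with t1/2 = 0.693/k. Triplicates, mean ± SD.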

HepG2 cells [6] = assay: Ferroptosis rescue, RSL3-treated HepG2 cells; assay type: cell-based; settings: HepG2, RSL3 4 μmol/L; JZ-6 20 μmol/L, Fer-1 1 μmol/L, 24 h
Procedure, shortened: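 HepG2 cells (5×10^3/well) were plated overnight. Cells were pretreated 2 h with RSL3 (4 µmol/L), then given medium, compound (20 µmol/L) or Fer-1 (1 µmol/L) for 24 h. CCK-8 was added for 2–4 h at 37 °C and absorbance read at 450 nm. Viability is expressed as % of medium-treated control. Three independent experiments, mean ± SD.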

Carboxypeptidase Y (CPY) [7] = target: T2, Carboxypeptidase Y (CPY) (Saccharomyces cerevisiae, UniProt P00729); assay: Enzyme; assay type: biochemical; settings: CPY 60 ng/mL; for H2S release over 6 h: donors 5 μmol/L, DNS-N3 10 μmol/L, TBS pH 7.4, 37 °C
T2 sequence (P00729 112-532): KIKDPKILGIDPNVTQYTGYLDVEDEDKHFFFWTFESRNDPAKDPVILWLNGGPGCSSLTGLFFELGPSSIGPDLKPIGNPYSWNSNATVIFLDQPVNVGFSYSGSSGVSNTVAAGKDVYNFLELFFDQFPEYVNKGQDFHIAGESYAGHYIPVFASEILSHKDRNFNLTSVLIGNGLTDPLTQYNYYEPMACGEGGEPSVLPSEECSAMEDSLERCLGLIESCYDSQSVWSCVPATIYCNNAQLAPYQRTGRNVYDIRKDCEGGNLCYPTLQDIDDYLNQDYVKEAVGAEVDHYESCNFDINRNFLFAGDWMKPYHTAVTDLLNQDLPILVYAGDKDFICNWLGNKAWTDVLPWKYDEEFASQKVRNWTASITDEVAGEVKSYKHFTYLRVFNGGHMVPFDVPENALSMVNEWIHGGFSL
Procedure, shortened: as §1

LX-2 cells = assay: ROS induced by TGF-β1 in LX-2 cells; assay type: cell-based, human; settings: LX-2, TGF-β1 10 ng/mL, compound 100 μmol/L, 24 h
Procedure, shortened: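 LX-2 cells were grown in high-glucose DMEM with 10% FBS at 37 °C and 5% CO2, then plated at 1×10^5/well overnight. Cells were co-treated 24 h with compound (100 µmol/L) and TGF-β1 (10 ng/mL). They were loaded with DCFH-DA (10 µmol/L) for 30 min and Hoechst 33342 for 10 min at 37 °C, then imaged by fluorescence microscopy in the GFP channel.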

[8] = test system: CCl4-induced liver injury; assay: CCl4-induced liver injury model in mice; assay type: in vivo, BALB/c mice; settings: 1 mmol/kg oral daily, 4 weeks
Carboxypeptidase Y (CPY) [9] = target: T2, Carboxypeptidase Y (CPY); assay: H2S donor activation by CPY monitored by LC-MS/MS; assay type: in vitro ADME; settings: JZ-HND 5 μmol/L, CPY 60 ng/mL
Procedure, shortened: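 Donor at 5 µmol/L final and DNS-N3 at 10 µmol/L final were incubated with CPY (60 ng/mL) in 10 mmol/L TBS, pH 7.4, with 1% menthol, at 37 °C. Parent loss and formation of products, including DNS-NH2, were quantified by LC–MS/MS against calibration curves. Rate constants came from a single-exponential fit, with t1/2 = 0.693/k. Triplicate runs, mean ± SD.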

[10] = H2S release within tissue homogenates; assay type: in vitro ADME, Sprague-Dawley rats; settings: donors 250 μmol/L, rat intestine and liver homogenates, 40 min
[11] = Animal pharmacokinetics, mice livers; assay type: in vivo, BALB/c mice; settings: oral JZ-HND 1.0 mmol/kg
Procedure, shortened: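 Male BALB/c mice, fasted 12 h without water, were gavaged at 1 mmol/kg in 0.5% CMC-Na (3 groups, n = 3 each). Plasma was separated by centrifugation and stored below −40 °C. Liver was taken at 0.5, 4 and 8 h post dose and homogenised 10:1 in PBS containing 70% MeOH. Parent and metabolites were quantified by LC–MS/MS.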

[12] = Detection of H2S and sulfur-containing species in mouse liver; assay type: in vivo, BALB/c mice; settings: oral JZ-HND 1.0 mmol/kg
Procedure, shortened: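 BALB/c mice received an oral dose of 1.0 mmol/kg. Liver was collected before dosing (0 h) and at 0.5 and 4 h, then homogenised 10:1 in 20 mmol/L HPE-IAM in MeOH to trap H2S and sulfur species as S-alkylated derivatives, and stored below −40 °C. Derivatives were quantified by LC–MS/MS against synthesised standards and calibration curves. n = 3, mean ± SD.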

**Q.** Which “effect of inhibitor on lysosomal 3 formed from JZ-6” value (HepG2 cells [1]) does the source give for `CCC[C@H](NC(=O)[C@@H]1[C@H]2CCC[C@H]2CN1C(=O)[C@@H](NC(=O)[C@@H](NC(=O)c1cnccn1)C1CCCCC1)C(C)(C)C)C(=O)C(=O)NC1CC1` [telaprevir] here?
**A.** The value was “significant decrease”.

**Q.** Which “mRNA expression of ACTA2 and COL1A1” value [2] does the source give for `Cc1ccc(=O)n(-c2ccc(OP(=O)(N[C@@H](C)C(=O)OC(C)C)c3ccccc3)cc2)c1` (stereo partly shown) [JZ-17] here?
**A.** Its value is “did not inhibit the expression of pro-fibrotic genes as much as JZ-HND”.

**Q.** Which results are given for `[Na+].[SH-]` [NaHS]?
**A.** cellular ROS accumulation induced by FFA (HepG2 cells [3]): strikingly reduced the cellular fluorescence signal; MDA levels (lipid peroxidation) (HepG2 cells [4]): alleviated; IL-1β and IL-6 secretion (RAW264.7 macrophages): modest inhibitory effect

**Q.** What does the source list for `CC(C)OC(=O)[C@H](C)NP(=S)(Oc1ccc(CCN2CCOCC2)cc1)c1ccccc1` (stereo partly shown) [JZ-18]?
**A.** H2S release, rate constant k [5]: 0.2978 h⁻¹; H2S yield ([5]; 10 h): approximately 37%

**Q.** For `O=[N+]([O-])c1ccc(OP(=O)(O)Oc2ccc([N+](=O)[O-])cc2)cc1` [BNPP, bis(p-nitrophenyl) phosphate], which “effect of inhibitor on lysosomal 3 formed from JZ-6” value (HepG2 cells [1]) is on record?
**A.** The value was “increase in lysosomal 3”.

**Q.** For `CCOC(=O)c1ccc(NC2CCCCC2)c(N)c1` [ferrostatin-1], which “cell viability after RSL3 (ferroptosis rescue)” value (HepG2 cells [6]) is on record?
**A.** The value was “attenuated RSL3-induced cytotoxicity”.

**Q.** For `Cc1ccc(=O)n(-c2ccc(OP(=S)(N[C@@H](C)C(=O)OC(C)C)c3ccccc3)cc2)c1` (stereo partly drawn) [JZ-HND, isopropyl ((4-(5-methyl-2-oxopyridin-1(2H)-yl)phenoxy) (phenyl)phosphorothioyl)-L-alaninate], which “mRNA expression of ACTA2 and COL1A1” value [2] is on record?
**A.** Its value is “dose-dependently inhibited”.

**Q.** And the “generation of H2S, rate constant k” value (Carboxypeptidase Y (CPY) [7]; JZ-HND 5 μmol/L, pH 7.4, 37 °C)?
**A.** Its value is 0.3748 h⁻¹.

**Q.** And the “ROS levels induced by TGF-β1” value (LX-2 cells)?
**A.** The value was “significantly inhibited”.

**Q.** And the “collagen fiber accumulation (Masson's trichrome)” value [8]?
**A.** The value was “significantly slowed collagen fiber accumulation”.

**Q.** What about the “hepatic ballooning and inflammatory cell infiltration (H&E)” value [8] of the same compound?
**A.** The value was “significantly reduced”.

**Q.** What about the “hepatic expression of oxidative stress genes (Gpx1, Sod1, Sod2, Cat)” value [8] of the same compound?
**A.** Its value is “rebounded”.

**Q.** And the “hepatic tissue GPX activity” value [8]?
**A.** The value was “significant increase”.

**Q.** And the “liver gene levels of fibrotic markers (Tgfb1, Col1a1, Col3a1, Acta2)” value [8]?
**A.** Its value is “reversals of the increased gene levels”.

**Q.** And the “liver mRNA levels of Nfkb1, Il1b and Tnfa” value [8]?
**A.** Its value is “strongly suppressed”.

**Q.** What about the “serum ALT and AST levels” value [8] of the same compound?
**A.** Its value is “consistently lower”.

**Q.** What about the “serum SOD activity” value ([8]; vs control and HND groups) of the same compound?
**A.** Its value is “significantly lower”.

**Q.** And the “generation of 3, rate constant k” value (Carboxypeptidase Y (CPY) [9])?
**A.** The value was 0.3133 h⁻¹.

**Q.** And the “generation of HND, rate constant k” value (Carboxypeptidase Y (CPY) [9])?
**A.** The value was 1.090 h⁻¹.

**Q.** What about the “degradation of donor, rate constant k” value (Carboxypeptidase Y (CPY) [9]; TBS pH 7.4, 37 °C) of the same compound?
**A.** Its value is 1.085 h⁻¹.

**Q.** And the “H2S release behaviour in homogenates” value [10]?
**A.** The value was “biphasic and lasted longer”.

**Q.** And the “Cmax (liver)” value [11]?
**A.** Its value is 15 µM.

**Q.** And the “time of maximum intrahepatic concentration” value [11]?
**A.** The value was “half an hour”.

**Q.** What about the “detection in the liver after 8 h of administration” value ([11]; 8 h) of the same compound?
**A.** Its value is “not detected”.

**Q.** And the “IL-1β and IL-6 secretion” value (RAW264.7 macrophages)?
**A.** The value was “significant inhibition”.

**Q.** And the “levels of HSSH and CysSH in liver” value [12]?
**A.** The value was “no significant change”.

**Q.** What about the “levels of GSH, GSSH and CysSSH in liver” value ([12]; 0.5 h) of the same compound?
**A.** Its value is “significant increases”.

**Q.** What about the “H2S level in liver tissue” value ([12]; 0.5 h vs pre-dose (0 h)) of the same compound?
**A.** The value was “significant increase compared to the pre-dose level”.

**Q.** Which results are given for `C1COCCN1.COc1ccc(P(=S)(S)N2CCOCC2)cc1` (stereo not shown) [GYY4137, reference compound]?
**A.** H2S release over 6 h (Carboxypeptidase Y (CPY) [7]): low amount of H2S; H2S release behaviour in homogenates [10]: almost undetectable

**Q.** With `CNC(=O)[C@H](C)NP(=S)(Oc1ccccc1)c1ccccc1` (stereo partly shown) [JZ-12] as the compound, how does the “H2S release over 6 h” value (Carboxypeptidase Y (CPY) [7]) read?
**A.** The value was “inadequate”.
